# Screening data deposited in PubChem BioAssay by several laboratories.
# CTSL1 counter – cathepsin L1 inhibition, PFM18AAP counter-screen. inhibition, % at 5.96 µM. recombinant F. hepatica cathepsin L1, Z-Leu-Arg-MCA fluorescence. AID 1906. actives 0.49% (n = 300,000);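 active = inhibition above the mean of all tested compounds plus 3 SD, set per screening campaign, cut at about 17% in these data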
# SENP1 inh – SENP1 (human) catalytic domain inhibition; actives 0.21% (n = 360,000); inhibition, % at 10 µM; Q9P0U3; AID 624204; recombinant SENP1 catalytic domain, CyPet-SUMO1-YPet FRET cleavage;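 active = inhibition at least 30% at 10 µM, raw YFP signal under a set limit, fluorescence ratio 0.5 to 1.5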
# Target sequence (Q9P0U3 419-644 limits assumed): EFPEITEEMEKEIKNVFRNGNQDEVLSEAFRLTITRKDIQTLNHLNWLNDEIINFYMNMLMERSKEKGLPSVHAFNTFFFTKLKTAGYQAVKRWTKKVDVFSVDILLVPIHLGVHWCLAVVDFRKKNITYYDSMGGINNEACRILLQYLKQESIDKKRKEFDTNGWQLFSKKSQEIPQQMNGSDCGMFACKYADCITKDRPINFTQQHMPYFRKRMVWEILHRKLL
#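 Assay system – human recombinant His6-tagged SENP1 catalytic domain enzyme · Input – SENP1 enzyme, 20 pM final · Buffer or medium – Tris pH 8 buffer plus EDTA, NaCl, BME, BSA, NP40, catalase · Schedule – 50 min reaction at room temperature · Technique – FRET read of cyan and yellow fluorescence · Control set – no-enzyme wells low, DMSO-plus-enzyme wells high control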
# FXN GAA850 act – frataxin GAA850 promoter activation; AID 540364; HEK293 lucGAA850 FXN promoter luciferase reporter, 24 h; percent of 10 µM SAHA response; actives 0.56% (n = 360,000); activation, % at 6 µM;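 active = activation above the average of all compounds screened plus 3 SD, cutoff fixed separately per campaign, cut at about 7.5% in these data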
# AHR act – human AHR activation; P35869; AHR-responsive luciferase reporter cells, luminescence; activation, % at 5 µM; actives 2.5% (n = 320,000); AID 2796; in the data active = activation above about 47%
# PfM18AAP inh – PfM18AAP enzyme inhibition. AID 1822. recombinant PfM18AAP, H-Glu-NHMec fluorogenic cleavage. inhibition, % at 7.35 µM. actives 1.2% (n = 290,000);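 active = inhibition above the campaign mean inhibition over all tested compounds plus 3 SD, cut at about 28% in these data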
# HDAC3 inhib – inhibitors of human histone deacetylase 3; actives 0.15% (n = 320,000); recombinant HDAC3, fluorogenic peptide/trypsin coupled, fluorescence; O15379; inhibition, % at 8.3 µM; in the data active = inhibition above about 26%, passing the limit was not always enough
# A number is an active result; - = inactive; . = not tested or not shown. This is a sample that favours compounds with a hit; in the whole collection about 4.2% have one here.
SMILES,CTSL1 counter,SENP1 inh,FXN GAA850 act,AHR act,PfM18AAP inh,HDAC3 inhib
Cn1nc([N+](=O)[O-])nc1N1CCN(c2ccc(F)cc2)CC1,-,-,-,-,28,-
Cc1ccc(C)c(NC(=O)CN(C)C(=O)C2CCN(C(=O)Nc3ccccc3)CC2)c1,17.3,-,-,-,.,-
CCN(CC)CCC(=O)Nc1cccc2c1C(=O)c1ccccc1C2=O,-,61.8,-,-,-,-
COc1ccccc1-n1c(SC(C)C(=O)NCC2CCCO2)nc2cc(Cl)ccc2c1=O (stereo unspecified),-,-,-,59,.,-
COc1cc([N+](=O)[O-])ccc1NC(=O)c1cccc(NC(=O)C(C)C)c1,-,-,-,47,-,-
COC(=O)C1=CN(c2ccc(OC)cc2OC)C(N)=C(C#N)C1c1ccccc1F (stereo unspecified),.,-,.,.,.,.
O=C(NC1CCCC1)C(c1ccccc1)n1c(CSCCOc2ccccc2)nc2ccccc21 (stereo unspecified),.,-,.,.,.,.
CC(=O)c1c(O)cc(C)n(-c2ccc(F)cc2)c1=O,-,-,-,-,-,-
COc1ccc(CN(CCN(C)C)c2ccccn2)cc1,-,-,-,-,-,-
COCc1c(C#N)c(NCCc2ccc(F)cc2)nc(C)c1[N+](=O)[O-],-,-,-,76,-,-
CC(C)C[C@@H](CN1CCC[C@H]1CN1C(=O)C(=O)NC[C@@H]1Cc1ccccc1)N1C[C@H](Cc2ccc(O)cc2)N(CC2CCCCCC2)C(=O)C1=O,.,-,.,.,.,.
COc1ccc(OC)c(Nc2ncnc3sc(-c4ccccc4)cc23)c1,-,-,-,69.4,-,-
Cc1cc2cccc(C)c2nc1SCC(=O)NNC(=O)c1ccco1,-,-,-,52,-,-
Oc1ccc(/C=N/N=C/c2ccc(O)cc2)cc1,-,-,-,-,-,-
COc1ccc(OC)c2sc(N(CCCN(C)C)C(=O)c3ccc(S(=O)(=O)N4CCc5ccccc5C4)cc3)nc12,-,.,.,-,.,41
Cc1ccc(C(=O)NCC(=O)NCC(c2cccs2)N(C)C)cc1C (stereo unspecified),.,-,-,-,.,-
Cc1ccccc1NC(=S)N/N=C1\CC(C)(C)Oc2ccc(O)cc21,-,-,-,-,-,-
CC(C)(C)C(=O)Nc1ccc(C(=O)N/N=C/c2ccccc2OC(=O)c2ccccc2)cc1,-,-,-,-,-,35
COc1ccc(-c2cnc3c(NC(C)=O)cc(-c4ccc(C(=O)N5CCOCC5)cc4)cn23)cc1OC,.,-,-,.,.,.
Cc1ccc2c(c1)/C(=C/c1ccccc1C)C(=O)N2,-,-,-,57,-,-
N#CCC(=O)N/N=C\c1ccc(OC/C=C/c2ccccc2)cc1,-,-,-,-,-,-
CCOC(=O)c1c(C)[nH]c(C)c1C(=O)CSc1nc(N)cc(=O)[nH]1,-,-,-,-,-,-
Cc1cc(C(F)(F)Cl)n2ncc(-c3ccccn3)c2n1,-,-,-,63.6,-,-
O=C(COc1ccccc1)N(Cc1cccc(F)c1)C1CCS(=O)(=O)C1 (stereo unspecified),-,-,-,-,-,-
CC/C(Cc1ccccc1)=N\NC(=O)c1cc(C)oc1C,-,-,-,-,-,-
SMILES,CTSL1 counter,SENP1 inh,FXN GAA850 act,AHR act,PfM18AAP inh,HDAC3 inhib
COc1ccc(-c2nc(-c3cccs3)c(-c3cccs3)[nH]2)cc1O,-,-,-,47.5,-,-
Cc1cnc(NC(=O)CSc2nnc(COc3c(C)cccc3C)o2)s1,-,-,-,-,28.3,-
CSc1nc(Cl)c(Br)c(Nc2c[nH]c(=O)[nH]c2=O)n1,.,-,-,.,.,.
CC[C@H](C)Cc1cn([C@@H](CCCN=C(NC(=O)OC(C)(C)C)NC(=O)OC(C)(C)C)C(=O)NCCCCCCCCCCC(=O)N2CCN(C(=O)OC(C)(C)C)CC2)nn1,-,-,-,-,.,28.2
Cc1ccc([C@H]2N[C@]3(CCCN(Cc4ccc(Cl)cc4)C3=O)[C@H]3C(=O)N(C)C(=O)[C@@H]23)cc1,.,-,-,.,.,.
Cc1ccc(NC(=O)c2nsc(Cl)c2Cl)cc1,-,-,-,69,-,-
COc1cc(CNc2ncnc3c2[nH]c2ccc(C)cc23)cc(OC)c1,-,-,-,-,-,-
O=C1CC(c2ccccc2)Oc2cc(O)cc(O)c21 (stereo unspecified),-,-,-,-,.,-
c1ccc2cc(CSCc3nc4ccccc4[nH]3)ccc2c1,-,-,-,-,-,-
CCC(C)Sc1cc(C(F)(F)F)c(C(=O)Nc2ccc(Cl)cc2)cn1 (stereo unspecified),-,-,-,58.5,-,-
O=C(N/N=C/c1cc(Br)ccc1O)Nc1ccccc1,-,-,-,50.6,-,-
CN(C)c1ccc2nc3c(=O)[nH]c(=O)nc-3n(CC(O)C(O)C(O)CO)c2c1 (stereo unspecified),-,60,-,-,-,.
CC(C)C(NC(=O)c1ccco1)C(=O)NCC(c1ccco1)N(C)C (stereo unspecified),63,-,-,-,-,-
O=C(Nc1ccccc1N1CCCCC1)c1cccc([N+](=O)[O-])c1,-,-,-,-,-,-
ClC(Cl)(Cl)c1nc(N/N=C/c2ccncc2)c2ccccc2n1,-,-,-,67,-,-
O=C(COC(=O)Cc1c[nH]c2ccccc12)Nc1cccc(Br)c1,.,-,-,.,.,.
c1cncc(-c2nc(-c3ccc4c(c3)OCCO4)cs2)c1,-,-,-,-,-,-
COc1cccc(CN2CCN(C(=S)NCc3ccc(Cl)cc3)CC2)c1,-,-,-,-,-,-
CC(=O)Nc1ccc(S(=O)(=O)N(C)CC(=O)NNc2c(F)c(F)cc(F)c2F)cc1,.,-,-,-,.,-
Cc1cc(-n2c(SCC(=O)Nc3ccc(Br)cc3)nc3n[nH]c(C)c3c2=N)ccc1Cl,-,-,-,-,-,-
CCCCC(=O)Nc1nn(CCC)c2nc3ccccc3cc12,-,-,-,47.5,-,-
Cc1noc(C)c1NC(=O)N(C)C[C@@H]1Oc2cc(Br)ccc2S(=O)(=O)N([C@H](C)CO)C[C@@H]1C,.,-,-,.,.,.
Oc1ccc(N=Nc2nc(-c3ccccc3)c(-c3ccccc3)[nH]2)cc1,-,39,-,-,-,-
COc1cc(NC(=O)C/C(C)=N/NC(=O)Cc2ccc(Cl)cc2)c(OC)cc1Cl,-,-,-,81.0,-,-
COc1cc(NC(=O)CCc2nnc3ccc(N4CCN(c5cccc(OC)c5)CC4)nn23)cc(OC)c1,66.4,-,-,-,-,-
CC(C)(C)Cc1nnc(NC(=O)c2ccc3c(c2)OCO3)s1,-,-,-,48.7,30.0,-
Cc1cccc(C)c1OCc1nnc(SCC(=O)NCc2ccccc2)o1,21.4,-,-,-,-,-
CN(C)c1ccc(CC2C(=O)Nc3ccccc32)cc1 (stereo unspecified),-,-,-,-,31.3,-
